Converted amounts (≈) assume the structure as drawn.
Columns and labels:
HuT78 [1] = assay: Inhibitory concentration that reduced the number of gaint cells by 50% between HIV-1 infected HUT-78 cells and uninfected MOLT-4 cells; format: functional, cell-based; details: Homo sapiens
Method in brief: (§1)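 MOLT-4 cells were cocultured with an equal number of HUT-78/HTLV-IIIB or HUT-78/LAV-2ROD cells at various compound concentrations for 24 h. Giant cells were counted microscopically and analysed by laser flow cytometry. The value is the concentration reducing giant cell number by 50%, as the mean of at least three experiments.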

HuT78 [2] = assay: Inhibitory concentration that reduced the number of gaint cells by 50% between HIV-2 infected HUT-78 cells and uninfected MOLT-4 cells; format: functional, cell-based; details: Homo sapiens; method in brief: as §1
[3] = system: Human immunodeficiency virus 1; assay: Inhibitory concentration for cytopathicity of HIV-1 (HTLV-IIIB) in CEM cells; format: functional, organism-based; details: Human immunodeficiency virus 1, CCRF-CEM
Method in brief: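 HIV-1 (HTLV-IIIB)-infected CEM cells were treated with the compounds. Cell viability was determined by a tetrazolium (XTT) assay. The 50% inhibitory concentration for cytopathicity is the mean of at least three experiments.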

[4] = system: Human immunodeficiency virus 1; assay: Inhibitory concentration for cytopathicity of HIV-1 (HTLV-IIIB) in MT-4 cells; format: functional, organism-based; details: Human immunodeficiency virus 1, MT4
[5] = system: Human immunodeficiency virus 2; assay: Inhibitory concentration for cytopathicity of HIV-2 (LAV-2ROD) in MT-4 cells; format: functional, organism-based; details: Human immunodeficiency virus 2, MT4
[6] = 50% cytotoxic concentrations for mock-infected MT-4 cells; format: cell-based, MT4; details: human
Method in brief: (§2)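 Mock-infected MT-4 cells were exposed to the compounds. Viability was read by a tetrazolium (MTT) colorimetric method in 96-well microtrays. The value is the concentration that is 50% cytotoxic, given as the mean of at least three experiments.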

[7] = 50% cytotoxic concentrations for mock-infected MT-4 cells.; format: cell-based, MT4; details: human; method in brief: as §2
HuT78 [8] = assay: Inhibitory concentration that reduced the number of gaint cells by 50% between HIV-1 infected HUT-78 cells and uninfected MOLT-4 cells.; format: functional, cell-based; details: Homo sapiens; method in brief: as §1
HuT78 [9] = assay: Inhibitory concentration that reduced the number of gaint cells by 50% between HIV-2 infected HUT-78 cells and uninfected MOLT-4 cells.; format: functional, cell-based; details: Homo sapiens; method in brief: as §1

Work on COC(=O)c1cc(C(c2ccc(O)c(C(=O)OC)c2)c2ccc(O)c(C(=O)OC)c2)ccc1O yielded an IC50 (HuT78 [1]) greater than 100 µg/mL, an IC50 (HuT78 [2]) greater than 100 µg/mL and an IC50 [3] greater than 78 µg/mL. For the same molecule, the IC50 [4] was greater than 100 µg/mL, the IC50 [5] was greater than 100 µg/mL and the CC50 [6] was 52 µg/mL (≈ 111 µM).
For O=C(O)C1=CC(=C(c2ccc(O)c(C(=O)O)c2)c2ccc(O)c(C(=O)O)c2)C=CC1=O [AURINTRICARBOXYLIC ACID], the IC50 (HuT78 [2]) was 4 µg/mL (≈ 9.47 µM), the IC50 [3] was 2.1 µg/mL (≈ 4.97 µM) and the IC50 [4] was 1.1 µg/mL (≈ 2.6 µM). The IC50 [5] was 0.85 µg/mL (≈ 2.01 µM) and the CC50 [6] was 280 µg/mL (≈ 663 µM).
With Cc1cc(C(c2cc(C)c(O)c(C(=O)O)c2)c2cc(C)c(O)c(C(=O)O)c2)cc(C(=O)O)c1O the IC50 (HuT78 [1]) was greater than 20 µg/mL, the IC50 (HuT78 [2]) was greater than 20 µg/mL and the IC50 [3] was greater than 186 µg/mL. For the same molecule, the IC50 [4] was 80 µg/mL (≈ 172 µM), the IC50 [5] was 67 µg/mL (≈ 144 µM) and the CC50 [6] was 82 µg/mL (≈ 176 µM).
O=C(O)c1cccc(Cc2cccc(C(=O)O)c2O)c1O gave an IC50 [3] greater than 125 µg/mL, an IC50 [4] greater than 100 µg/mL and an IC50 [5] greater than 100 µg/mL. The CC50 [7] was greater than 100 µg/mL.
In the case of COC(=O)c1cc(C(O)(c2ccc(O)c(C(=O)OC)c2)c2ccc(O)c(C(=O)OC)c2)ccc1O, the IC50 (HuT78 [1]) is reported as greater than 100 µg/mL, the IC50 (HuT78 [2]) is reported as greater than 100 µg/mL and the IC50 [3] is reported as greater than 78 µg/mL. The IC50 [4] was greater than 100 µg/mL, the IC50 [5] was greater than 100 µg/mL and the CC50 [6] was 66 µg/mL (≈ 137 µM).
In the case of Cc1cc(C(O)(c2cc(C)c(O)c(C(=O)O)c2)c2cc(C)c(O)c(C(=O)O)c2)cc(C(=O)O)c1O, the IC50 [3] is reported as greater than 205 µg/mL, the IC50 [4] is reported as greater than 100 µg/mL and the IC50 [5] is reported as greater than 100 µg/mL. It also gave a CC50 [6] greater than 100 µg/mL.
Work on O=C(O)c1cc(C(c2ccc(O)c(C(=O)O)c2)c2ccc(O)c(C(=O)O)c2)ccc1O yielded an IC50 (HuT78 [1]) greater than 100 µg/mL, an IC50 (HuT78 [2]) of 15 µg/mL (≈ 35.3 µM) and an IC50 [3] of 32.5 µg/mL (≈ 76.6 µM). It also gave an IC50 [4] greater than 100 µg/mL, an IC50 [5] of 13 µg/mL (≈ 30.6 µM) and a CC50 [6] of 256 µg/mL (≈ 603 µM).
Molecule O=C(O)c1cc(Br)cc(Cc2cc(Br)cc(C(=O)O)c2O)c1O has an IC50 [3] of 72.1 µg/mL (≈ 162 µM), an IC50 [4] greater than 100 µg/mL and an IC50 [5] greater than 100 µg/mL. It also gave a CC50 [7] greater than 100 µg/mL.
O=C(O)c1cc(Cc2cc(Br)c(O)c(C(=O)O)c2)cc(Br)c1O showed an IC50 [4] greater than 100 µg/mL, an IC50 [5] greater than 100 µg/mL and a CC50 [7] greater than 100 µg/mL.
In the case of O=C(O)c1cc(Cc2cc(C(=O)O)c(O)c3ccccc23)c2ccccc2c1O, the IC50 (HuT78 [8]) is reported as greater than 20 µg/mL, the IC50 (HuT78 [9]) is reported as greater than 20 µg/mL and the IC50 [3] is reported as 20 µg/mL (≈ 51.5 µM). For the same molecule, the IC50 [4] was 75 µg/mL (≈ 193 µM), the IC50 [5] was 79 µg/mL (≈ 203 µM) and the CC50 [7] was 73 µg/mL (≈ 188 µM).
CC1=C/C(=C(/c2cc(C)c(O)c(C(=O)[O-])c2)c2c(Cl)ccc(S(=O)(=O)[O-])c2Cl)C=C(C(=O)[O-])C1=O.[Na+].[Na+].[Na+] [CHROME AZUROL S] gave an IC50 [3] of 50.2 µg/mL.
For O=C(O)c1cc(Cc2cc(Cl)c(O)c(C(=O)O)c2)cc(Cl)c1O, the IC50 [3] was 117 µg/mL (≈ 328 µM), the IC50 [4] was greater than 100 µg/mL and the IC50 [5] was greater than 100 µg/mL. For the same molecule, the CC50 [7] was greater than 100 µg/mL.
Cc1cc(Cc2cc(C)c(O)c(C(=O)O)c2)cc(C(=O)O)c1O gave an IC50 [3] of 55.5 µg/mL (≈ 175 µM), an IC50 [4] greater than 100 µg/mL and an IC50 [5] greater than 100 µg/mL. The CC50 [6] was greater than 100 µg/mL.
O=S(=O)([O-])c1cc(Cl)cc(Cc2cc(Cl)cc(S(=O)(=O)[O-])c2O)c1O.[Na+].[Na+] gave an IC50 (HuT78 [1]) greater than 100 µg/mL, an IC50 (HuT78 [2]) greater than 100 µg/mL and an IC50 [3] of 123 µg/mL. For the same molecule, the IC50 [4] was greater than 100 µg/mL, the IC50 [5] was greater than 100 µg/mL and the CC50 [6] was greater than 100 µg/mL.
For O=C(O)c1cc(Cc2ccc(O)c(C(=O)O)c2)ccc1O, the IC50 [3] was greater than 276 µg/mL, the IC50 [4] was greater than 100 µg/mL and the IC50 [5] was greater than 100 µg/mL. It also gave a CC50 [7] greater than 100 µg/mL.
COC(=O)c1cc(C(c2cc(C)c(O)c(C(=O)OC)c2)c2cc(C)c(O)c(C(=O)OC)c2)cc(C)c1O showed an IC50 [4] greater than 100 µg/mL, an IC50 [5] greater than 100 µg/mL and a CC50 [6] greater than 100 µg/mL.
Work on O=C(O)c1cc(C(O)(c2ccc(O)c(C(=O)O)c2)c2ccc(O)c(C(=O)O)c2)ccc1O yielded an IC50 (HuT78 [1]) greater than 100 µg/mL, an IC50 (HuT78 [2]) of 15 µg/mL (≈ 34.1 µM) and an IC50 [3] of 50.4 µg/mL (≈ 114 µM). For the same molecule, the IC50 [4] was greater than 100 µg/mL, the IC50 [5] was 15 µg/mL (≈ 34.1 µM) and the CC50 [6] was 248 µg/mL (≈ 563 µM).

From ChEMBL document CHEMBL1125737, “Synthesis and anti-HIV activities of low molecular weight aurintricarboxylic acid fragments and related compounds” (J Med Chem, 1991)
